Active and inactive are the calls of the source. The calls are words filed in the database; no cut-off is given here.
What was measured:
[1] = molecular target: Receptor-type tyrosine-protein kinase FLT3 (Homo sapiens) (UniProt P36888); assay: Inhibition of FLT3 (unknown origin) assessed as remaining activity at 1 uM by Kinome scan method relative to control
[2] = molecular target: Serine/threonine-protein kinase ICK (Homo sapiens) (UniProt Q9UPZ9); assay: Inhibition of ICK (unknown origin) assessed as remaining activity at 1 uM by Kinome scan method relative to control
[3] = molecular target: Dual specificity protein kinase CLK3 (Homo sapiens) (UniProt P49761); assay: Inhibition of CLK3 (unknown origin) assessed as remaining activity at 1 uM by Kinome scan method relative to control
How it was run: (§1)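 Active-site-dependent competition-binding profiling (KINOMEscan) at 1 μM against a 468-kinase panel; compound supplied from a 10 mM DMSO stock. Read-out is ctrl% = (test signal − positive control signal)/(negative control signal − positive control signal) × 100. DMSO is the negative control (100%) and a control compound the positive control (0%). Lower ctrl% means tighter binding.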

[4] = molecular target: Serine/threonine-protein kinase D1 (Homo sapiens) (UniProt Q15139); assay: Inhibition of PRKD1 (unknown origin) assessed as remaining activity at 1 uM by Kinome scan method relative to control
[5] = molecular target: Wee1-like protein kinase (Homo sapiens) (UniProt P30291); assay: Inhibition of WEE1 (unknown origin) assessed as remaining activity at 1 uM by Kinome scan method relative to control
[6] = molecular target: Cyclin-dependent kinase 19 (Homo sapiens) (UniProt Q9BWU1); assay: Inhibition of CDK11 (unknown origin) assessed as remaining activity at 1 uM by Kinome scan method relative to control
How it was run: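 KINOMEscan active-site-dependent competition-binding panel of 468 kinases, compound at 1 μM from a DMSO stock. Result reported as ctrl% = (test signal − positive control signal)/(negative control signal − positive control signal) × 100. The negative control is DMSO (100%) and the positive control is a control compound (0%). Lower ctrl% means tighter binding.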

[7] = molecular target: Cyclin-dependent kinase 5 (Homo sapiens) (UniProt Q00535); assay: Inhibition of CDK5 (unknown origin) assessed as remaining activity at 1 uM by Kinome scan method relative to control; how it was run: as §1
Sequence of Cyclin-dependent kinase 5 (Homo sapiens) (Q00535 whole entry, looked up): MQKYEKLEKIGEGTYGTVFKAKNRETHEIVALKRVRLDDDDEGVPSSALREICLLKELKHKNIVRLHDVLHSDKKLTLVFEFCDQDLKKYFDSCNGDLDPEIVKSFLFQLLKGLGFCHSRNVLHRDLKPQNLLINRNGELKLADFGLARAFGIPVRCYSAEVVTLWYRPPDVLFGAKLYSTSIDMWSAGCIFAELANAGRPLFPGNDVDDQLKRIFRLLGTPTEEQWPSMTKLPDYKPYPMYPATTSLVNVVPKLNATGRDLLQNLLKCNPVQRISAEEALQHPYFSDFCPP

HepG2 = assay: Induction of apoptosis in human HepG2 cells overexpressing MST2 assessed as early apoptosis cells at 3 uM by annexinV staining (Rvb =13.6 %); type: functional
[8] = molecular target: RAC-gamma serine/threonine-protein kinase (Homo sapiens) (UniProt Q9Y243); assay: Inhibition of AKT3 (unknown origin) assessed as remaining activity at 1 uM by Kinome scan method relative to control
Sequence of RAC-gamma serine/threonine-protein kinase (Homo sapiens) (Q9Y243 whole entry): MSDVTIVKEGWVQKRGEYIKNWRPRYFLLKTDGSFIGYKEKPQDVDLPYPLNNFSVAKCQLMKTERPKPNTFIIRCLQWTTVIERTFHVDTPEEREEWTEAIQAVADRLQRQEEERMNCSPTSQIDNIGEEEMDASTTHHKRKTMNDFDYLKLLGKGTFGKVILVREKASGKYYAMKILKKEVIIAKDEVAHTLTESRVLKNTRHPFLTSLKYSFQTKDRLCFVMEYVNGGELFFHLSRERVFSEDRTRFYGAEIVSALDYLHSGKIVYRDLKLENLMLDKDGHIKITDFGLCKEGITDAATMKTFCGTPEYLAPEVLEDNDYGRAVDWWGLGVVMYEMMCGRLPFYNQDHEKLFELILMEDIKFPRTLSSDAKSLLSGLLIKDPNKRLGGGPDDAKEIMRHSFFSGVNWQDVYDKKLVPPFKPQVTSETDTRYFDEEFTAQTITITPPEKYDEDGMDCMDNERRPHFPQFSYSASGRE
How it was run: (§2)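 Active-site-dependent competition-binding (KINOMEscan) panel of 468 kinases, test compound at 1 μM (from a 10 mM DMSO stock). Read-out is ctrl% = (test signal − positive control signal)/(negative control signal − positive control signal) × 100. DMSO is the negative control (100%) and a control compound is the positive control (0%). Lower ctrl% means tighter binding.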

[9] = molecular target: Casein kinase I isoform gamma-1 (Homo sapiens) (UniProt Q9HCP0); assay: Inhibition of CSNK1G1 (unknown origin) assessed as remaining activity at 1 uM by Kinome scan method relative to control; how it was run: as §1
[10] = molecular target: Vascular endothelial growth factor receptor 2 (Homo sapiens) (UniProt P35968); assay: Inhibition of VEGFR2 (unknown origin) assessed as remaining activity at 1 uM by Kinome scan method relative to control
[11] = molecular target: Serine/threonine-protein kinase LATS2 (Homo sapiens) (UniProt Q9NRM7); assay: Inhibition of LATS2 (unknown origin) assessed as remaining activity at 1 uM by Kinome scan method relative to control
Sequence of Serine/threonine-protein kinase LATS2 (Homo sapiens) (Q9NRM7 whole entry, canonical isoform): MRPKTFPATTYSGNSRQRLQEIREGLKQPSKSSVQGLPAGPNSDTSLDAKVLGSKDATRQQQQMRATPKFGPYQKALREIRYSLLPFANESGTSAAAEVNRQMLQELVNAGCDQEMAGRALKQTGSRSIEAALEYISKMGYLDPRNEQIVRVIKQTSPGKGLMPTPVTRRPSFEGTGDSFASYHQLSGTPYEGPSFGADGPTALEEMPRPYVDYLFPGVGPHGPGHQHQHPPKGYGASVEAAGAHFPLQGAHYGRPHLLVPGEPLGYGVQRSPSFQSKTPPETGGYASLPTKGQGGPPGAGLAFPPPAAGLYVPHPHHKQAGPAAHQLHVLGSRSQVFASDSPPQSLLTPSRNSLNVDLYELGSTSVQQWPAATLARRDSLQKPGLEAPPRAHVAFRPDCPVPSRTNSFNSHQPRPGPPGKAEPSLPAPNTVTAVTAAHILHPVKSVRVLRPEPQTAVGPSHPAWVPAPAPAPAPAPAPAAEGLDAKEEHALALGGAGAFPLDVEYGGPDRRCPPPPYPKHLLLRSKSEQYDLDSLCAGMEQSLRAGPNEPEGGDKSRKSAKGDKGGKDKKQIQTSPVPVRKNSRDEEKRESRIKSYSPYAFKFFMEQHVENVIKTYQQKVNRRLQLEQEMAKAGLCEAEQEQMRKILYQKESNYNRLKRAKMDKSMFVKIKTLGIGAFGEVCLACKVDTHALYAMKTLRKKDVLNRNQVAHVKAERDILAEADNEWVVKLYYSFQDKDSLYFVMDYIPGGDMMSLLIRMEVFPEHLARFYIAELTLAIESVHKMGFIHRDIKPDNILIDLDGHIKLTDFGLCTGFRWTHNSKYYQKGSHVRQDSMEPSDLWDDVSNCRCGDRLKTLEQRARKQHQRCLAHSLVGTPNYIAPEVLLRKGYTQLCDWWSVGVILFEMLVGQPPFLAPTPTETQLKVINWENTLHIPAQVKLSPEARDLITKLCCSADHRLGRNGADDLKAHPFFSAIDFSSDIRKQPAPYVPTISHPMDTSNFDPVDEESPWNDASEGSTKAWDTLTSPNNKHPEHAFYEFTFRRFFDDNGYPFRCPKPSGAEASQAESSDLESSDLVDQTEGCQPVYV

[12] = molecular target: Casein kinase I isoform alpha-like (Homo sapiens) (UniProt Q8N752); assay: Inhibition of CSNK1A1L (unknown origin) assessed as remaining activity at 1 uM by Kinome scan method relative to control; how it was run: as §1
[13] = molecular target: LIM domain kinase 1 (Homo sapiens) (UniProt P53667); assay: Inhibition of LIMK1 (unknown origin) assessed as remaining activity at 1 uM by Kinome scan method relative to control
[14] = molecular target: Atypical kinase COQ8A, mitochondrial (Homo sapiens) (UniProt Q8NI60); assay: Inhibition of ADCK3 (unknown origin) assessed as remaining activity at 1 uM by Kinome scan method relative to control; how it was run: as §2
[15] = molecular target: Non-receptor tyrosine-protein kinase TYK2 (Homo sapiens, UniProt P29597); assay: Binding affinity to TYK2 JH1domain-catalytic (unknown origin) assessed as dissociation constant
Mus musculus = assay: Protection against APAP induced liver injury in mouse assessed as decrease in ALT level at 1 mg/kg, ip administered at 2.5 hrs in the presence of NAC; type: functional, organism-based; conditions: Serum
[16] = molecular target: Serine/threonine-protein kinase Chk1 (Homo sapiens) (UniProt O14757); assay: Inhibition of CHEK1 (unknown origin) assessed as remaining activity at 1 uM by Kinome scan method relative to control; how it was run: as §1
[17] = molecular target: Beta-adrenergic receptor kinase 1 (Homo sapiens) (UniProt P25098); assay: Inhibition of GRK2 (unknown origin) assessed as remaining activity at 1 uM by Kinome scan method relative to control
[18] = molecular target: Casein kinase I isoform gamma-3 (Homo sapiens) (UniProt Q9Y6M4); assay: Inhibition of CSNK1G3 (unknown origin) assessed as remaining activity at 1 uM by Kinome scan method relative to control; how it was run: as §1
[19] = molecular target: Interferon-induced, double-stranded RNA-activated protein kinase (Homo sapiens) (UniProt P19525); assay: Inhibition of PRKR (unknown origin) assessed as remaining activity at 1 uM by Kinome scan method relative to control
Sequence of Interferon-induced, double-stranded RNA-activated protein kinase (Homo sapiens) (P19525 whole entry): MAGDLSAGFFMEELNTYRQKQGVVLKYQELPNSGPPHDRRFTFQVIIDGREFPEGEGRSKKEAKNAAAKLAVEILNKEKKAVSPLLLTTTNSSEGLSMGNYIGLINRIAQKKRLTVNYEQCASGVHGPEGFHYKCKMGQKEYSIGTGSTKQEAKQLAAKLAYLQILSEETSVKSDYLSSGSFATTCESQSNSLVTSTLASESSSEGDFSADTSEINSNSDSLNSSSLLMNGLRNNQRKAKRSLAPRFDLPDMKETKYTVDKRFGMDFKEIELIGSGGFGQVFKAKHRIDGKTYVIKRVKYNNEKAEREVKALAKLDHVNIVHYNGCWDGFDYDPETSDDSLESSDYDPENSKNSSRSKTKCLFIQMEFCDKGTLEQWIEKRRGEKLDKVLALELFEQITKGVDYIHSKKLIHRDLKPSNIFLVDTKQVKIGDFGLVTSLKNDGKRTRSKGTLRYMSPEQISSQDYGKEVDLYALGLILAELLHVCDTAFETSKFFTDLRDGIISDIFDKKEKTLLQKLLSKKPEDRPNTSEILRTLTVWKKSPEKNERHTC

[20] = molecular target: Serine/threonine-protein kinase MRCK gamma (Homo sapiens) (UniProt Q6DT37); assay: Inhibition of DMPK2 (unknown origin) assessed as remaining activity at 1 uM by Kinome scan method relative to control
[21] = molecular target: Interleukin-1 receptor-associated kinase 1 (Homo sapiens) (UniProt P51617); assay: Inhibition of IRAK1 (unknown origin) assessed as remaining activity at 1 uM by Kinome scan method relative to control
[22] = molecular target: Mitogen-activated protein kinase kinase kinase 2 (Homo sapiens) (UniProt Q9Y2U5); assay: Inhibition of MAP3K2 (unknown origin) assessed as remaining activity at 1 uM by Kinome scan method relative to control
Sequence of Mitogen-activated protein kinase kinase kinase 2 (Homo sapiens) (Q9Y2U5 whole entry): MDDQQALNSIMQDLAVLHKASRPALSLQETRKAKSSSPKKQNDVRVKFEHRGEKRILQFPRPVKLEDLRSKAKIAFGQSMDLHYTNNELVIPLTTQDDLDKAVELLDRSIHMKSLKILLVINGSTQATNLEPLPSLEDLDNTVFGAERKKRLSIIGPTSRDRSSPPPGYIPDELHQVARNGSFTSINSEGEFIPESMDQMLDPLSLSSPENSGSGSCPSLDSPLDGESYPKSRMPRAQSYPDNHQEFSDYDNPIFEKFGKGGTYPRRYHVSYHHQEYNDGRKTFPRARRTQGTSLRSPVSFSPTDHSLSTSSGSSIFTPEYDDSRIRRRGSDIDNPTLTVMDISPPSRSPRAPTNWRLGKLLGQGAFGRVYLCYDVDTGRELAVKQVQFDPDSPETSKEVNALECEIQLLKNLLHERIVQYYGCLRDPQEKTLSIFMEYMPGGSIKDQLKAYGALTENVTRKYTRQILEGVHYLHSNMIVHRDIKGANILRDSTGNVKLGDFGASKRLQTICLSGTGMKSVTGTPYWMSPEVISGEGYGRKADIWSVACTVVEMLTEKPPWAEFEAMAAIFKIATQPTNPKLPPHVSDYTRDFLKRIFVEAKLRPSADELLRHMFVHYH

[23] = molecular target: Macrophage-stimulating protein receptor (Homo sapiens) (UniProt Q04912); assay: Inhibition of MST1R (unknown origin) assessed as remaining activity at 1 uM by Kinome scan method relative to control
Sequence of Macrophage-stimulating protein receptor (Homo sapiens) (Q04912 25-304 limits assumed): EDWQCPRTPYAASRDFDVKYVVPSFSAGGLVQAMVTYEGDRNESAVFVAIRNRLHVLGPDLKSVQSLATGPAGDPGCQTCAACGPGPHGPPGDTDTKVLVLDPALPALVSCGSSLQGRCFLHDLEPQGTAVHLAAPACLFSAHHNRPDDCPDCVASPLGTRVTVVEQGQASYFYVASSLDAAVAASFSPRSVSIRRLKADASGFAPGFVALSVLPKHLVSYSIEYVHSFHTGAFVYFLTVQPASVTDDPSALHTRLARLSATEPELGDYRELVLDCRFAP
Sequence of Macrophage-stimulating protein receptor (Homo sapiens) (Q04912 310-1400 limits assumed): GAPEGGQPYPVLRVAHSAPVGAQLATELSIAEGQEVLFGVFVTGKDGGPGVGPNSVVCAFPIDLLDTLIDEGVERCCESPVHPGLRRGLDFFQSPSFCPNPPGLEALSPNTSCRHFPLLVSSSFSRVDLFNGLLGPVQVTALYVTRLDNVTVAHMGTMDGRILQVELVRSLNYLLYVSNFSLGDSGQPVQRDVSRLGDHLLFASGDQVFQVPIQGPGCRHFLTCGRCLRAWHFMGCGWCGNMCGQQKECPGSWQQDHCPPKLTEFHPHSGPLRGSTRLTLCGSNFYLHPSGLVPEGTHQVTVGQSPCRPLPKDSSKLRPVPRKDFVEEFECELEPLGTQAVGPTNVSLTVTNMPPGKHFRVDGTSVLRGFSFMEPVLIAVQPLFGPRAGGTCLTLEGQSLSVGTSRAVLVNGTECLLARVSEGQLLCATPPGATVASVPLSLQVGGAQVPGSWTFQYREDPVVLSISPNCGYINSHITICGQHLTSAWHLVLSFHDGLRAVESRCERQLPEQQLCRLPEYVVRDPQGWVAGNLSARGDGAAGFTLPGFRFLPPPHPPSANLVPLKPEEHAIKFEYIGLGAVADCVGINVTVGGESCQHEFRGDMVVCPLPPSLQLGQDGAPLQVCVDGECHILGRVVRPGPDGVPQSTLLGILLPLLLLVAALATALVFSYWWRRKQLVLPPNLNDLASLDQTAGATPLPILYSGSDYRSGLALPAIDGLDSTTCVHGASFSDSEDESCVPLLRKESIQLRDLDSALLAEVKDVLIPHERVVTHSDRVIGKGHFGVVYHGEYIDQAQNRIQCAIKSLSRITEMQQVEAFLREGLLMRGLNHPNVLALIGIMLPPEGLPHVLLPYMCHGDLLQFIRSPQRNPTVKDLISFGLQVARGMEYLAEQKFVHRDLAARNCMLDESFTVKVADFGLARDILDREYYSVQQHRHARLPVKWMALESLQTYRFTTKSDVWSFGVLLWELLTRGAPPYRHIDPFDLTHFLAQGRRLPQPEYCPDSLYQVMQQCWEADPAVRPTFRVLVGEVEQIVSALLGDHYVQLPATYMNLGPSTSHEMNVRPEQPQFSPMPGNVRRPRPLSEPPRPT

[24] = molecular target: Glycogen synthase kinase-3 beta (Homo sapiens) (UniProt P49841); assay: Inhibition of GSK3beta (unknown origin) assessed as remaining activity at 1 uM by Kinome scan method relative to control
[25] = molecular target: Calcium/calmodulin-dependent protein kinase type II subunit gamma (Homo sapiens) (UniProt Q13555); assay: Inhibition of CAMK2G (unknown origin) assessed as remaining activity at 1 uM by Kinome scan method relative to control; how it was run: as §1
Sequence of Calcium/calmodulin-dependent protein kinase type II subunit gamma (Homo sapiens) (Q13555 whole entry): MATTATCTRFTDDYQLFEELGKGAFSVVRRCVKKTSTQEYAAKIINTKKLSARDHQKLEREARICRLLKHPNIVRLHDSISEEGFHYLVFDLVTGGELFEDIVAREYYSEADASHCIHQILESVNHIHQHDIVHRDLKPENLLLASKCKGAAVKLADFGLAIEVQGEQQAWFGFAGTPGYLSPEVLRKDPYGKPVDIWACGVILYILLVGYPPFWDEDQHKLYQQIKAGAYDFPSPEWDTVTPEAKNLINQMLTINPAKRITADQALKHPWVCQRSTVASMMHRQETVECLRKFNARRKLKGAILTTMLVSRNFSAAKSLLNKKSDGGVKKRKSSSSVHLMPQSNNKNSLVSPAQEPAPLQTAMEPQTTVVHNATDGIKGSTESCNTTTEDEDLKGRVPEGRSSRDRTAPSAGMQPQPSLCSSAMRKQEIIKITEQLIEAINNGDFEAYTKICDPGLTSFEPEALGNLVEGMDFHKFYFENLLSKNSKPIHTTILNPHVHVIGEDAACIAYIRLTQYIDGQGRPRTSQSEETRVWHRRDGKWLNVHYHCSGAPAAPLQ

[26] = molecular target: Mitogen-activated protein kinase kinase kinase 14 (Homo sapiens) (UniProt Q99558); assay: Inhibition of NIK (unknown origin) assessed as remaining activity at 1 uM by Kinome scan method relative to control

For CN1C(=O)c2sccc2N(C)c2nc(Nc3ccc(S(N)(=O)=O)cc3)ncc21, the Activity [1] was 100%, the Activity [2] was 62% and the Activity [3] was 85%. For the same molecule, the Activity [4] was 98%, the Activity [5] was 100% and the Activity [6] was 95%. The Activity [7] was 94%, the Activity (HepG2) was 5.12% and the Activity [8] was 98%. It also gave an Activity [9] of 79%, an Activity [10] of 100% and an Activity [11] of 100%. For the same molecule, the Activity [12] was 93%, the Activity [13] was 96% and the Activity [14] was 92%. For the same molecule, the Kd [15] was 5 nM, the Activity (Mus musculus) was “Active” and the Activity [16] was 73%. It also gave an Activity [17] of 100%, an Activity [18] of 72% and an Activity [19] of 100%. For the same molecule, the Activity [20] was 100%, the Activity [21] was 51% and the Activity [22] was 2.6%. The Activity [23] was 96%, the Activity [24] was 100% and the Activity [25] was 100%. For the same molecule, the Activity [26] was 58%.
